pEC50: −log10 of the molar value.
target: T1, Sodium/glucose cotransporter 2 (Homo sapiens, UniProt P31639); assay: Inhibition of human SGLT2 expressed in CHO-K1 cells assessed as inhibition of [14C]-AMG uptake up to 120 mins by scintillation counting method; type: cell-based
T1 sequence (P31639 whole entry): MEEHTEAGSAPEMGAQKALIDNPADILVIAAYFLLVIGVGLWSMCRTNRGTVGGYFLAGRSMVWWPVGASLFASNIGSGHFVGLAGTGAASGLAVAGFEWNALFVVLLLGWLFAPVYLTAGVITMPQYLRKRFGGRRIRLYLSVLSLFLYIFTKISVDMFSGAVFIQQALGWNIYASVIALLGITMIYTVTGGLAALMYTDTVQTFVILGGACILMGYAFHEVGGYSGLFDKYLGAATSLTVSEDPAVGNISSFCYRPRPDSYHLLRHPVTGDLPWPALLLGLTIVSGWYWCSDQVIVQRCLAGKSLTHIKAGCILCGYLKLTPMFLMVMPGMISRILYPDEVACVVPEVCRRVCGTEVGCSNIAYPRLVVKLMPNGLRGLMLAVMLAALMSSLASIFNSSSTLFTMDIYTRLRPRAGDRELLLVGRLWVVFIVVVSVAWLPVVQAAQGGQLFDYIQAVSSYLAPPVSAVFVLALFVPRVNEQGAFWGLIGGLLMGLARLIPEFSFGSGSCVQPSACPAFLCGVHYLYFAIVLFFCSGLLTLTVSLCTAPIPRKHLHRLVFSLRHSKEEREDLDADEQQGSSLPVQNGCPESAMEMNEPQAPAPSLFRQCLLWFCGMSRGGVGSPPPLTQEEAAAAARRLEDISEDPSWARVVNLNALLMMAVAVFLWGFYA
Procedure, shortened: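 Uptake of 3 µM [¹⁴C]-AMG ± inhibitor at 37 °C, stopped with ice-cold KRH. Cells lysed in 0.1% SDS 24 h, then counted. Inhibition vs DMSO-only wells. EC₅₀ from sigmoidal fit, mean of ≥3 determinations.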

Structure (SMILES)	pEC50
CCOc1ccc(Cc2cc([C@@H]3O[C@H]([C@H](O)CO)[C@H](O)[C@H]3O)ccc2C)cc1	4.47
CCc1ccc(Cc2cc([C@@H]3O[C@H]([C@H](O)CO)[C@H](O)[C@H]3O)ccc2C)cc1	5.60
CCc1ccc(Cc2cc([C@@H]3O[C@H]([C@H](O)CO)[C@H](O)[C@H]3O)c(OC)cc2Cl)cc1	6.21
COc1cccc(Cc2cc([C@@H]3O[C@H]([C@H](O)CO)[C@H](O)[C@H]3O)ccc2Cl)c1	< 4.30
COc1ccccc1Cc1cc([C@@H]2O[C@H]([C@H](O)CO)[C@H](O)[C@H]2O)ccc1Cl	< 4.30
OC[C@@H](O)[C@H]1O[C@@H](c2ccc(Cl)c(Cc3ccc(F)cc3)c2)[C@H](O)[C@H]1O	< 4.30
CSc1ccc(Cc2cc([C@@H]3O[C@H]([C@H](O)CO)[C@H](O)[C@H]3O)ccc2Cl)cc1	5.43
COc1ccc2cc(Cc3cc([C@@H]4O[C@H]([C@H](O)CO)[C@H](O)[C@H]4O)ccc3Cl)ccc2c1	5.29
OC[C@@H](O)[C@H]1O[C@@H](c2ccc(Cl)c(Cc3ccc4c(c3)OCO4)c2)[C@H](O)[C@H]1O	< 4.30
CCOc1ccc(Cc2cc([C@@H]3O[C@H]([C@H](O)CO)[C@H](O)[C@H]3O)ccc2Cl)cc1	< 4.30
CC(C)c1ccc(Cc2cc([C@@H]3O[C@H]([C@H](O)CO)[C@H](O)[C@H]3O)ccc2Cl)cc1	4.48

Next, values leading:

pEC50	Structure (SMILES)
4.96	Cc1ccc([C@@H]2O[C@H]([C@H](O)CO)[C@H](O)[C@H]2O)cc1Cc1ccc(C(C)C)cc1
4.34	CCOc1ccc(Cc2cc([C@@H]3O[C@H]([C@H](O)CO)[C@H](O)[C@H]3O)c(OC)cc2Cl)cc1
4.68	COc1cc(Cl)c(Cc2ccc(C(C)C)cc2)cc1[C@@H]1O[C@H]([C@H](O)CO)[C@H](O)[C@H]1O
4.46	COc1ccc(Cc2cc([C@@H]3O[C@H]([C@H](O)CO)[C@H](O)[C@H]3O)ccc2Cl)cc1
< 4.30	OC[C@@H](O)[C@H]1O[C@@H](c2ccc(Cl)c(Cc3ccc(Oc4ccccc4)cc3)c2)[C@H](O)[C@H]1O

From ChEMBL document CHEMBL2440078, “Synthesis and biological evaluation of novel C-aryl d-glucofuranosides as sodium-dependent glucose co-transporter 2 inhibitors” (Bioorg Med Chem, 2013)
